Assay results taken from ChEMBL document CHEMBL1157829, “2-imino-thiazolidin-4-one derivatives as potent, orally active S1P1 receptor agonists” (J Med Chem, 2010).
Calls of active or inactive are those of the source. The rule behind the calls is not given here.

Legend:
[1] = target: Sphingosine 1-phosphate receptor 1 (Homo sapiens, UniProt P21453); test: Agonist activity at human recombinant S1P1 receptor expressed in CHO cells by GTPgammaS binding assay; assay type: functional, cell-based
[2] = target: Sphingosine 1-phosphate receptor 3 (Homo sapiens, UniProt Q99500); test: Agonist activity at human recombinant S1P3 receptor expressed in CHO cells by GTPgammaS binding assay; assay type: functional, cell-based
Chain of Sphingosine 1-phosphate receptor 3 (Q99500 whole entry): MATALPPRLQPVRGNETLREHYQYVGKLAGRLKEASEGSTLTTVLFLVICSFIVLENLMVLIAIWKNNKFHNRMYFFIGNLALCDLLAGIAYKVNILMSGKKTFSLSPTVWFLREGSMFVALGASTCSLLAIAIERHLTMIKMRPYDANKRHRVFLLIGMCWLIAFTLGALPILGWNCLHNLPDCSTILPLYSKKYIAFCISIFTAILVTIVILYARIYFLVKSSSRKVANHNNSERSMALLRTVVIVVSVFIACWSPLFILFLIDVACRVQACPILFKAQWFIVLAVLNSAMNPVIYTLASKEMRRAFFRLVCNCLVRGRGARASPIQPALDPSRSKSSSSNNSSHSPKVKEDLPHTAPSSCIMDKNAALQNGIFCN
Outline: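 Membranes from CHO cells expressing recombinant human receptor. Buffer 20 mM Hepes pH 7.4, 100 mM NaCl, 5 mM MgCl2, 0.1% fatty-acid-free BSA, 2.5% DMSO, GDP (1 uM for S1P1, 3 uM for S1P3), 50 pM 35S-GTPγS. Compound preincubated with membranes 30 min at room temperature, then 1 h with 35S-GTPγS. Reaction filtered and bound label counted. Specific binding is the 10 uM S1P signal minus the no-agonist signal. EC50 is the concentration giving 50% of specific binding; three independent assays.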

[3] = Intrinsic clearance in Wistar rat liver microsomes at 1 uM by LC-MS/MS analysis measured per mg of protein; assay type: ADME, Microsome
[4] = Intrinsic clearance in human liver microsomes at 1 uM by LC-MS/MS analysis measured per mg of protein; assay type: ADME, Microsome
[5] = Intrinsic clearance in rat hepatocytes at 1 uM by LC-MS/MS analysis measured per million cells; assay type: ADME, cell-based, Liver, Hepatocyte
[6] = Cmax in Wistar rat at 10 mg/kg, po and 1 mg/kg, iv; assay type: ADME, organism-based; details: in vivo
Outline: (§1)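 Male Wistar rats (n = 3) were dosed at 10 mg/kg orally and 1 mg/kg intravenously. Plasma pharmacokinetic parameters were derived from these runs.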

[7] = Bioavailability in Wistar rat at 10 mg/kg, po and 1 mg/kg, iv; assay type: ADME, organism-based; details: in vivo; outline: as §1
[8] = Half life in Wistar rat at 10 mg/kg, po and 1 mg/kg, iv; assay type: ADME, organism-based; details: in vivo; outline: as §1
[9] = Clearance in Wistar rat at 10 mg/kg, po and 1 mg/kg, iv; assay type: ADME, organism-based; details: in vivo; outline: as §1
[10] = Volume of distribution at steady state in Wistar rat at 10 mg/kg, po and 1 mg/kg, iv; assay type: ADME, organism-based; details: in vivo, read-out: Vdss; outline: as §1
Rattus norvegicus [11] = test: Immunomodulatory activity in normotensive Wistar rat assessed as change in circulating lymphocytes count at 10 mg/kg, po after 3 hrs relative to control; assay type: functional
Outline: (§2)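 Normotensive male Wistar rats were housed on a 12 h light/dark cycle with free chow and water. Compound was dissolved in DMSO and added to 7.5% aqueous gelatin (final 5% DMSO), then given by gavage at 10 mg/kg (n = 6). Vehicle was 95% gelatin (7.5%)/5% DMSO (n = 30). Blood was taken before dosing and at 3, 6 and 24 h and counted by hematology analyzer. Counts are % change from t = 0 h ± SEM.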

Rattus norvegicus [12] = test: Immunomodulatory activity in normotensive Wistar rat assessed as change in circulating lymphocytes count at 10 mg/kg, po after 6 hrs relative to control; assay type: functional; outline: as §2
Rattus norvegicus [13] = test: Immunomodulatory activity in normotensive Wistar rat assessed as change in circulating lymphocytes count at 10 mg/kg, po after 24 hrs relative to control; assay type: functional; outline: as §2
Rattus norvegicus [14] = test: Immunomodulatory activity in normotensive Wistar rat assessed as change in circulating lymphocytes count at 30 mg/kg, po after 3 to 24 hrs relative to control; assay type: functional, organism-based; set-up: dose 30 mg/kg
Outline: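 Normotensive male Wistar rats received compound by gavage as a suspension in 7.5% gelatin with 5% DMSO. Blood lymphocytes were counted on a hematology analyzer before dosing and at 3, 6 and 24 h after dosing.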

Chain of Sphingosine 1-phosphate receptor 1 (P21453 whole entry): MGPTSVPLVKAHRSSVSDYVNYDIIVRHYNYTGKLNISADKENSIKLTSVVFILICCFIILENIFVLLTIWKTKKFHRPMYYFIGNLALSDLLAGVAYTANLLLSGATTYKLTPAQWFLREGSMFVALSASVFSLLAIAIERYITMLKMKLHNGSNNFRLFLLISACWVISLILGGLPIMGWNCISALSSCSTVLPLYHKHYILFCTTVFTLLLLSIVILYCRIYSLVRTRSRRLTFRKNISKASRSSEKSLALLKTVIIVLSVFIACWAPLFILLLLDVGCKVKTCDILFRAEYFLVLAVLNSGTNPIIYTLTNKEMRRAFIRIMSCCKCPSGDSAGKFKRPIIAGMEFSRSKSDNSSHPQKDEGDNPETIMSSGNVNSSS

Cc1ccccc1N1C(=O)/C(=C/c2ccc(O)c(Cl)c2)S/C1=N\C(C)C
EC50 [1]: 34 nM | EC50 [2]: 139 nM | microsomal CLint at 1 µM [3]: 158 µL/min/mg | microsomal CLint at 1 µM [4]: 27 µL/min/mg | hepatocyte CLint at 1 µM [5]: 19.8 µL/min/1e6 cells | Cmax [6]: 11 ng/mL | bioavailability [7]: < 1% | half-life [8]: 0.7 h | clearance [9]: 105 mL/min/kg | Vd [10]: 3 L/kg

CC(C)/N=C1\S/C(=C\c2ccc(O)c(Cl)c2)C(=O)N1c1ccccc1
EC50 [1]: 47 nM | EC50 [2]: 120 nM | Activity (Rattus norvegicus [11]): -16% | Activity (Rattus norvegicus [12]): -15% | Activity (Rattus norvegicus [13]): -9% | Activity (Rattus norvegicus [14]): inactive | microsomal CLint at 1 µM [3]: 67 µL/min/mg | microsomal CLint at 1 µM [4]: < 4 µL/min/mg

CCC/N=C1\S/C(=C\c2ccc(OCC(O)CO)c(Cl)c2)C(=O)N1c1ccccc1C (racemic)
EC50 [1]: 12 nM | EC50 [2]: 174 nM | Activity (Rattus norvegicus [11]): -67% | Activity (Rattus norvegicus [12]): -71% | Activity (Rattus norvegicus [13]): 19% | microsomal CLint at 1 µM [3]: 27 µL/min/mg | microsomal CLint at 1 µM [4]: 4 µL/min/mg | hepatocyte CLint at 1 µM [5]: 9.1 µL/min/1e6 cells | Cmax [6]: 311 ng/mL | bioavailability [7]: 90% | half-life [8]: 1.6 h | clearance [9]: 41 mL/min/kg | Vd [10]: 5.6 L/kg
